The record followed here is ChEMBL document CHEMBL1122971, “Aldosterone antagonists. 1. Synthesis and biological activities of 11 beta,18-epoxypregnane derivatives” (J Med Chem, 1985).

“And” between values parts separate entries of the source, which are not always exact repeats. Equal values may be shown once. The source made the active and inactive calls. The rule behind the calls is not given here.

Assay [1] deals with T1, Mineralocorticoid receptor (Rattus norvegicus) (UniProt P22199).
T1 sequence (whole entry): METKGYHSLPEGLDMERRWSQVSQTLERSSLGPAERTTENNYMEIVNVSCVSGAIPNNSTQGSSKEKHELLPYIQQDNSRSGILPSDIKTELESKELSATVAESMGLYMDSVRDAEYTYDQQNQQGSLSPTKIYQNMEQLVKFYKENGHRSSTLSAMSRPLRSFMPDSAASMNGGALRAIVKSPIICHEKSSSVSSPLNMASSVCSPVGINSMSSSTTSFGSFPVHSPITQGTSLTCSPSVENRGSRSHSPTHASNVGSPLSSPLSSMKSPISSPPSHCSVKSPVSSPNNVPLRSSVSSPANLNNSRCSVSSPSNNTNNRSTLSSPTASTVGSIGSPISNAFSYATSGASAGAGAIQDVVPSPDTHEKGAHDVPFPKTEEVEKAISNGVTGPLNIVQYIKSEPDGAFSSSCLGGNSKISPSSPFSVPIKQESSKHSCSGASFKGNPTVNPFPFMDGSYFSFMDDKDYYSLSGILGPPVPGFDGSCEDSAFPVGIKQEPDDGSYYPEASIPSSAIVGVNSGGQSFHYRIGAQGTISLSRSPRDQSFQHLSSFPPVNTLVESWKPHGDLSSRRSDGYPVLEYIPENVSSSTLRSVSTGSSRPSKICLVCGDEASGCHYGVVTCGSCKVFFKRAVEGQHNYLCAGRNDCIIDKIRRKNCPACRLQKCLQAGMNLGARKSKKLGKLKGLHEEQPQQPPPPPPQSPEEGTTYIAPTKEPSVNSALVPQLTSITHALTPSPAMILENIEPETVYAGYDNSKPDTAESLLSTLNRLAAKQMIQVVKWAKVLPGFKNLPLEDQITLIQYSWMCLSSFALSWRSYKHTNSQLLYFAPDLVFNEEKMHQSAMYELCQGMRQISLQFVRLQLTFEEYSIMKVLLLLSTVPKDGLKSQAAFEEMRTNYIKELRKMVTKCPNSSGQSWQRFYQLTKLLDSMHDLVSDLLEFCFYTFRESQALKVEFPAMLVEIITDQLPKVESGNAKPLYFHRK
The assay is described as follows: Aldosterone (0 ug/kg) antagonist and agonist activity for urinary Na/k at 25 ug/kg. Format: functional. Conditions: Urine. The method, boiled down: (§1)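 Male Slc:Wistar rats, 7 weeks old, bilaterally adrenalectomized 2 days before assay, kept on 0.45% NaCl. Sugar cubes replaced diet the next evening, with 6 mL 0.45% NaCl/100 g given ip that evening and again on assay morning. Aldosterone (5 μg/kg in sesame oil) or none given sc, test compound sc right after. Urinary Na and K measured by atomic absorption; Na/K reported as mean ± SE.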

For assay [2], the target named is T1, Mineralocorticoid receptor (Rattus norvegicus). The assay is described as follows: (§2) Aldosterone (0 ug/kg) antagonist and agonist activity for urinary Na/k at 0 ug/kg. It counts as functional. The following applies: Urine. The method, boiled down: as §1
Assay [3] shares this target. In words: Relative binding affinity against mineralocorticoid receptor of rat kidney at 25 degree Centigrade. The method, boiled down:
(§3)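 Kidney cytosol from male Sprague-Dawley rats (4-8 weeks), adrenalectomized 1-2 days before, prepared in pH 7.5 phosphate buffer with DTT, sucrose and 10 mM molybdate, spun at 200000g. Incubated with competitor (0.4 nM-40 μM) and about 1 nM 3H-aldosterone for 42-48 h at 0 °C or 100-120 min at 25/26 °C. Dextran-coated charcoal separation. RBA = ratio of 50%-inhibition concentrations versus aldosterone standard (=100).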

The target of assay [4] is T2, Androgen receptor (Rattus norvegicus) (UniProt P15207).
T2 sequence (whole entry): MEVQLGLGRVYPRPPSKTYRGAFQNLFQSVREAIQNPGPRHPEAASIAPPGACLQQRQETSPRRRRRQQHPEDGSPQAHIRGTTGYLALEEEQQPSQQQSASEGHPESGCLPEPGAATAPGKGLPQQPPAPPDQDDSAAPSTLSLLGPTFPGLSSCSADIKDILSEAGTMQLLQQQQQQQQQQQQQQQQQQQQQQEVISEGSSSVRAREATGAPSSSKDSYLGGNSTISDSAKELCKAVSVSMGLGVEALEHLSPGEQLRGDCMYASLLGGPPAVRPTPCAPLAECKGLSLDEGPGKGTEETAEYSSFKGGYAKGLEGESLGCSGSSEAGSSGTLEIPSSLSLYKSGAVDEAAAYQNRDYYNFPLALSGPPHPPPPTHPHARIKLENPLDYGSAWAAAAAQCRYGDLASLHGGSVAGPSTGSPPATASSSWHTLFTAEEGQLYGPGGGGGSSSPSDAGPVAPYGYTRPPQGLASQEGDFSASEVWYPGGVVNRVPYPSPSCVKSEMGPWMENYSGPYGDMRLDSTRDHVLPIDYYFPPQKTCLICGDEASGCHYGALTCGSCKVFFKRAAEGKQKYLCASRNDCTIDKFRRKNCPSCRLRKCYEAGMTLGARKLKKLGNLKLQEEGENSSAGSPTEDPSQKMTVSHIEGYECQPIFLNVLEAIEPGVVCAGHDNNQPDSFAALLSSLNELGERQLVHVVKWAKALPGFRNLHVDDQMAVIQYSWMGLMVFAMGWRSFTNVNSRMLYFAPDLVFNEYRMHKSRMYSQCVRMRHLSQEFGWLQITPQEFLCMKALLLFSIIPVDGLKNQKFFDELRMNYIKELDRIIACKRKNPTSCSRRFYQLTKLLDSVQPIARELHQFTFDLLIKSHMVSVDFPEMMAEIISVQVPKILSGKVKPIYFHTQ
In words: Relative binding affinity against androgen receptor of rat prostate at 15 degree centigrade; N means negative, < 0.1. The method, boiled down: (§4)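 Ventral prostate cytosol from rats (4-5 weeks) castrated 1 day before, prepared in pH 7.5 phosphate buffer and spun 2 h at 200000g. Incubated with competitor (0.4 nM-40 μM) and 3H-DHT or 3H-methylnandrolone for 16-20 h at 0 °C or 2 h at 15 °C. Dextran-coated charcoal separation. RBA taken against DHT standard (=100); negative means RBA <0.1%.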

Assay [5] deals with T1, Mineralocorticoid receptor (Rattus norvegicus). In words: Aldosterone (0 ug/kg) antagonist and agonist activity for urinary Na/k at 2.5 ug/kg. Format: functional. The following applies: Urine. The method, boiled down: as §1
For assay [6] the target is unchanged. In words: Aldosterone (5 ug/kg) antagonist and agonist activity for urinary Na/k at 0 ug/kg. The following applies: Urine. Format: functional. The method, boiled down: as §1
In assay [7] the target is T2, Androgen receptor (Rattus norvegicus). In words: Relative binding affinity against androgen receptor of rat prostate at 0 degree centigrade; N means negative, < 0.1. The method, boiled down:
as §4

Assay [8] deals with T1, Mineralocorticoid receptor (Rattus norvegicus). In words: Relative binding affinity against mineralocorticoid receptor of rat kidney at 0 degree Centigrade. The method, boiled down: as §3
For assay [9] the target is unchanged. The assay is described as follows: Aldosterone (5 ug/kg) antagonist and agonist activity for urinary Na/k at 2.5 ug/kg. Conditions: Urine. It counts as functional. The method, boiled down:
as §1

Assay [10] shares this target. In words: Aldosterone (5 ug/kg) antagonist and agonist activity for urinary Na/k at 25 ug/kg. It counts as functional. The following applies: Urine. The method, boiled down: as §1
The target is the same in assay [11]. In words: Relative binding affinity against mineralocorticoid receptor of rat kidney at 25 degree centigrade; value ranges from […]-[…]%.
The target is the same in assay [12]. In words: Relative binding affinity against mineralocorticoid receptor of rat kidney at 0 degree centigrade; value ranges from […]-[…]%.
Assay [13] shares this target. In words: Aldosterone (5 ug/kg) antagonist activity for urinary Na/k at 25000 ug/kg. It counts as functional. Conditions: Urine. The method in brief: as §1
For assay [14] the target is unchanged. In words: Aldosterone (5 ug/kg) antagonist activity for urinary Na/k at 250 ug/kg. It counts as functional. The following applies: Urine. The method, boiled down:
as §1

Assay [15] has the same target. In words: Aldosterone (5 ug/kg) antagonist activity for urinary Na/k at 2500 ug/kg. It counts as functional. The following applies: Urine. The method, boiled down:
as §1

Assay [16] has the same target. In words: Aldosterone (0 ug/kg) antagonist and agonist activity for urinary Na/k at 250 ug/kg. Format: functional. Conditions: Urine. The method, boiled down:
as §1

Assay [17] shares this target. In words: Aldosterone (5 ug/kg) antagonist and agonist activity for urinary Na/k at 250 ug/kg. Format: functional. Conditions: Urine. The method in brief: as §1
For assay [18] the target is unchanged. The assay is described as follows: Relative binding affinity against mineralocorticoid receptor of rat kidney at 0 degree centigrade; value ranges from 36-63%. The method in brief:
as §3

The target is the same in assay [19]. In words: Agonist activity for urinary Na/k at 2500 ug/kg. It counts as functional. Conditions: Urine. The method, boiled down:
as §1

Assay [20] shares this target. In words: Aldosterone (0 ug/kg) antagonist activity for urinary Na/k at 0 ug/kg. It counts as functional. The following applies: Urine. The method in brief:
as §1

Assay [21] shares this target. The assay is described as follows: Agonist activity for urinary Na/k at 250 ug/kg. Format: functional. The following applies: Urine. The method in brief: as §1
Assay [22] shares this target. In words: Agonist activity for urinary Na/k at 25000 ug/kg. Conditions: Urine. Format: functional. The method, boiled down: as §1
The target is the same in assay [23]. In words: Aldosterone (0 ug/kg) antagonist and agonist activity for urinary Na/k at 2500 ug/kg. Format: functional. The following applies: Urine. The method in brief: as §1
The target is the same in assay [24]. In words: Aldosterone (5 ug/kg) antagonist activity for urinary Na/k at 0 ug/kg. The following applies: Urine. It counts as functional. The method in brief: as §1
The target is the same in assay [25]. The assay is described as follows: Relative binding affinity against mineralocorticoid receptor of rat kidney at 0 degree centigrade; value ranges from 44-58%. The method, boiled down: as §3
The target is the same in assay [26]. In words: Aldosterone (5 ug/kg) antagonist and agonist activity for urinary Na/k at 2500 ug/kg. Format: functional. The following applies: Urine. The method, boiled down:
as §1

Assay [27] shares this target. In words: Aldosterone (5 ug/kg) antagonist and agonist activity for urinary Na/k at 25000 ug/kg. Format: functional. The following applies: Urine. The method in brief: as §1
For assay [28] the target is unchanged. The assay is described as follows: Aldosterone (0 ug/kg) antagonist and agonist activity for urinary Na/k at 25000 ug/kg. It counts as functional. Conditions: Urine. The method, boiled down:
as §1

Assay [29] shares this target. The description is as §2. It counts as functional. Conditions: Urine. The method in brief: as §1
The source holds these as a separate data set.

As for `CC12CCC(=O)C=C1CCC1C3CCC(C(=O)CO)C34COC(C4)[C@@]12F` (stereo not given in full), the Activity in assay [1] amounted to 0.3; in assay [2], 4.8; in assay [5], 2.8; in [6], 1; in assay [9], 0.7; in [10], 0.1. For the same compound, the RBA in assay [3] worked out at 270%; in assay [8] it was 320%. Moreover, the RBA result in [4] and in [7] was “inactive” each time.
Turning to `CC(=O)S[C@@H]1CC2=CC(=O)CC[C@]2(C)[C@H]2CC[C@@]3(C)[C@@H](CC[C@@]34CCC(=O)O4)[C@H]12`, the RBA in assay [11] amounted to 11%; in assay [12] it was 2.3%. Further, the Activity in assay [13] is 2.83; in assay [14], 0.93; in assay [15], 1.47.
Consider `CC12CCC(=O)C=C1CCC1C3CCC(C(=O)CO)C34COC(C4)[C@@H]12` (stereo not given in full), for which the Activity in [16] was 1.8; in assay [2] it was 3.5; in [17], 1.7; in assay [6] it was 0.8. For the same compound, the RBA in assay [3] amounted to 32%; in assay [18], 36%. Besides, the RBA entry in assay [7] was “inactive”.
On to `CC12CCC(=O)C=C1CCC1C3CC[C@@]4(CCC(=O)O4)C34COC(C4)[C@@]12F` (stereo not given in full), for which the Activity in [2] came out at 5.1; in assay [13], 2.13; in assay [19], 2.7; in assay [14], 1.33; in [20], 4.07; in assay [6], 0.4. Moreover, the Activity in [21] is 3.42; in assay [15], 2.08; in [22] it was 1.95; in assay [23], 3.5; in assay [24], 0.75; in assay [26], 2.5. Also, the RBA in assay [3] was 23%; in assay [25] it was 44%. Also, the RBA entry in assay [4] and in assay [7] was “inactive” in each case.
With `C[C@]12CCC(=O)C=C1CC[C@@H]1[C@@H]2[C@@H](O)C[C@]2(C=O)[C@@H](C(=O)CO)CC[C@@H]12`, the RBA in assay [3] and in assay [8] was 100% throughout.
As for `CC12CCC(=O)C=C1CCC1C3CC[C@@]4(CCC(=O)O4)C34COC(C4)[C@@H]12` (stereo not given in full), the Activity in [27] was 2.2; in [2] it was 3.8; in assay [28] it was 3.8; in assay [6], 1.1 and 0.7; in [29], 7.7; in assay [23], 8.8. Moreover, in assay [26], the Activity is 2.4. Also, the RBA in [3] was determined as 1.1%; in [8], 1.8%.
Turning to `CC(=O)S[C@@H]1CC2=CC(=O)CCC2(C)C2C3CC4(CO3)C(CC[C@@]43CCC(=O)O3)C21` (stereo not given in full), the Activity is 7.7 in assay [2], 1.1 in assay [6], 6.4 in assay [23] and 1.6 in [26]. Also, the RBA in assay [3] was 0.4%; in [8], 0.1%.
